The text below walks through data of article PMC3064480 (Molecular bioSystems, 2010).

Entries after “also recorded” stand apart in the source; their conditions may differ. Ends that are not written are not given here.

In assay [1] the test system is TGF-β responsive SBE(CAGA)12-luciferase reporter, Mv1Lu cells. The experiment in a line: Reporter gene assay, SBE. Format: cell-based, mink. The settings on record: 10 μM SB-431542; 10 pM TGF-β1. In outline:
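Mv1Lu cells stably carrying the SBE(CAGA)12-Luc reporter were grown in DMEM with 10% FBS. About 4000 cells were plated and left to attach overnight. Medium was changed to DMEM with 0.2% FBS 4 h before treatment. Cells received TGF-β1, TGF-β1 with serial dilutions of test peptide, or peptide alone, with untreated cells as control, in triplicate. After 18-24 h, Bright-Glo luminescence was normalised to cell number by CellTiter-Glo.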

In assay [2] the test system is BMPR-IA-ED. Put plainly: SPR, BMPR-IA-ED. The class given is binding, human. Conditions: verification of immobilized receptor activity. In outline: (§1)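 In a separate run, recombinant human β-glycan-ED (residues 21-781), BMPR-IA-ED (Gln24-Arg152, Fc chimera) and ActRII-ED (Ser25-Pro134, Fc chimera) were amine-coupled on a CM5 chip to about 1600, 3300 and 4300 RU. Serial dilutions of peptide-bearing dendrimer in HBS, within 2.9 nM–6 μM, were injected for 5 min with 5 min dissociation at 10 μL/min. Reference subtraction and HCl regeneration were used.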
On the technique in general: In SPR one partner is held on a chip, and binding of the other changes the refractive index at the surface.

Assay [3] has as its system ActRII-ED. The experiment in a line: SPR, ActRII-ED. The class given is binding, human. Conditions: verification of immobilized receptor activity. In a few lines:
as §1

The target of assay [4] is T1, TβRI-ED (Homo sapiens, UniProt P36897).
T1 sequence (P36897 25-125): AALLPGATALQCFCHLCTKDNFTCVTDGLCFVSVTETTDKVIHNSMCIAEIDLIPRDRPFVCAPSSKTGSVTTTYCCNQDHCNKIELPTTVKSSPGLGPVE
Put plainly: competition ELISA. The class given is binding. In outline: (§2)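 Equimolar TβRI-ED (residues 1-101, 1.0 μg) or TβRII-ED (1-137, 1.5 μg), E. coli-expressed and refolded, was coated at 4 °C for 12 h. For Kd, M13 phage clones at various concentrations were bound for 1 h at room temperature in 2% BSA/PBS/0.5% Tween 20, with BSA wells as control. For IC50, fixed phage near its apparent Kd was mixed with varying peptide. Read-out was anti-M13-HRP, then ABTS/H2O2 for 30 min and A405; mean ± SD.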

The target in assay [5] is T2, TβRII-ED (residues 1-137) (Homo sapiens, UniProt P37173). Put plainly: competition ELISA. The class given is binding. In a few lines: as §2
On the technique in general: ELISA stands for enzyme-linked immunosorbent assay.

In assay [6] the target is T3, TβRI-ED (residues 7-91) (Homo sapiens, UniProt P36897).
T3 sequence (P36897 31-115): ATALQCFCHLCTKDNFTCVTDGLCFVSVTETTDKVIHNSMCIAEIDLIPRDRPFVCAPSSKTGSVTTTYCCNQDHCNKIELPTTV
Put plainly: SPR, TβRI-ED. Conditions: TGF-β1 41 pM to 30 nM. The class given is binding. In outline:
(§3)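 CM5 chip with HBS (pH 7.4) running buffer. TβRI-ED (residues 7-91), TβRII-ED (1-137) and endoglin-ED (26-586) were amine-coupled (EDC/NHS) from 20 μg/mL in 10 mM NaOAc pH 5.0 to about 3600, 1900 and 7300 RU, then blocked with ethanolamine. The protein-free reference signal was subtracted. Surfaces were regenerated with 100 mM HCl for 30 s.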

The target of assay [7] is T2, TβRII-ED (residues 1-137). Put plainly: SPR, TβRII-ED. The class given is binding. In outline: as §3
The target in assay [8] is monomeric TβRII-ED. Conditions: previous SPR studies; cited from earlier work.
The target in assay [9] is artificially dimerized TβRII-ED. The settings on record: previous SPR studies; cited from earlier work.
Assay [10] has as its target TβRII. The settings on record: read-out: Kd (binding to two copies of TβRII); approximate (~) range; cited from earlier work.
Assay [11] concerns TβRI-ED. Conditions: TGF-β alone; cited from earlier work.

Take `NC(=O)c1ccc(-c2nc(-c3ccc4c(c3)OCO4)c(-c3ccccn3)[nH]2)cc1` [SB-431542]: the “inhibition of TGF-β-induced luciferase gene expression” value in assay [1] is recorded as “completely blocked; also recorded: inhibited TGF-β regulated luciferase gene expression”.

For “BMP-4: known ligand of BMPR-IA and ActRII”, the “binding of BMP-4” value in assay [2] and in assay [3] was “ability to bind BMP-4” each time.

With LTGKNFPMFHRN [Pep1], in [4], the concentration for half-maximal inhibition (IC50) came to 110 µM and the Kd was about 10 µM. In assay [5], this compound gave a 50% inhibitory concentration (IC50) of 156 µM and a Kd of about 10 µM.

MHRMPSFLPTTL [Pep2]: the IC50 in assay [4] is 256 µM; in [5], 274 µM. In addition, the Kd in assay [4] and in assay [5] was about 10 µM throughout.

In the case of “TGF-β1: Recombinant human TGF-β1, disulfide-linked homodimer growth factor”, the “binding to TβRI-ED surface” value in assay [6] is recorded as “did not bind detectably; also recorded: no observable affinity”. Besides, the Kd was about 0.0014 µM in assay [7] (read-out: apparent Kd, TGF-β1 41 pM to 30 nM, dose dependent SPR responses, surface a mixture of monomeric and dimeric receptor); about 0.1 µM in assay [8]; about 5 pM in assay [9]; 0.005 to 0.03 nM in [10].

As to TGF-β3: TGF-β isoform 3, the Kd in assay [10] is 0.005 to 0.03 nM.

As to “TGF-β: transforming growth factor β, generic wording; TGF-β1 in the authors' own experiments”, in assay [7] (binding to TβRII-ED, SPR), the saturating concentration stood at 10 nM. In [11], the “affinity for TβRI-ED” value was “weak affinity”.

As usually defined, the IC50 is the point on the concentration scale where inhibition reaches its midpoint.
